Laboratory results as given in ChEMBL document CHEMBL4368872, “Synthesis and anticonvulsant activity of phenoxyacetyl derivatives of amines, including aminoalkanols and amino acids” (Medchemcomm, 2018).
Calls of active or inactive are those of the source.

What was measured:
[1] = Neurotoxicity in Sprague-Dawley rat at 100 mg/kg, ip measured after 1 hr by rotarod test; assay type: toxicity, organism-based; conditions: in vivo
Method in brief: (§1)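 Rat neurotoxicity after i.p. or p.o. dosing was scored as animals impaired / animals tested at each time point. For p.o. dosing, TD50 was obtained by probit analysis.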

[2] = Neurotoxicity in CF-1 mouse at 300 mg/kg, ip measured after 0.5 hrs by rotarod test; assay type: toxicity, organism-based; conditions: in vivo
Method in brief: (§2)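 Mice dosed i.p. were placed on a 1 in. knurled rod turning at 6 rpm. Toxicity was scored as failure to keep balance for at least 1 min, i.e. falling off three or more times. Results are reported as animals showing toxicity / animals tested at each time point.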

[3] = Mutagenicity in Salmonella typhimurium TA1535 assessed as mutagenicity index at 50 to 500 ug/plate preincubated for 30 mins followed by top agar addition and measured after 48 hrs in presence of liver S9 fraction by Ames test; assay type: toxicity, subcellular; conditions: salmonella enterica subsp. enterica serovar typhimurium, s9, 48 h
Method in brief: (§3)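 Ames plate incorporation in S. typhimurium TA100 or TA1535, with or without S9. Overnight culture, compound in DMSO (50–500 µg per plate) and buffer or S9 mix preincubated 30 min at 37 °C, then top agar on glucose minimal agar. Incubated 48 h at 37 °C, revertants counted in triplicate. Vehicle negative control; NaN3 (−S9) and 2AA (+S9) positive controls. MI = revertants with compound / negative-control revertants; MI ≥ 2 with dose-response counts as positive.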

[4] = tested on: Salmonella typhimurium; assay: Antimutagenic activity against Salmonella typhimurium TA100 assessed as inhibition of NaN3-induced mutation at 250 ug/plate preincubated for 30 mins followed by top agar addition and measured after 48 hrs in presence of liver S9 fraction by Ames test relative to control; assay type: organism-based; conditions: salmonella enterica subsp. enterica serovar typhimurium, s9, 48 h
[5] = Neurotoxicity in Sprague-Dawley rat at 30 mg/kg, po measured after 0.25 hrs by rotarod test; assay type: toxicity, organism-based; conditions: in vivo; method in brief: as §1
[6] = Mutagenicity in Salmonella typhimurium TA1535 assessed as mutagenicity index at 50 to 500 ug/plate preincubated for 30 mins followed by top agar addition and measured after 48 hrs in absence of liver S9 fraction by Ames test; assay type: toxicity; conditions: salmonella enterica subsp. enterica serovar typhimurium, s9, 48 h; method in brief: as §3
[7] = tested on: Mus musculus; assay: Anticonvulsant activity in CF-1 mouse model of subcutaneous pentylenetetrazole-induced seizure assessed as reduction in convulsions at 30 mg/kg, ip measured at 4 hrs post dose; assay type: functional, organism-based
Method in brief: (§4)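 Mice dosed i.p., then given pentylenetetrazole 85 mg/kg in 0.9% NaCl s.c. into the posterior midline of the neck. Seizures watched for at least 30 min. Scored as protected / tested at 0.5 and 4 h.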

[8] = tested on: Mus musculus; assay: Anticonvulsant activity in CF-1 mouse model of subcutaneous pentylenetetrazole-induced seizure assessed as reduction in convulsions at 30 mg/kg, ip measured at 0.5 hrs post dose; assay type: functional, organism-based; method in brief: as §4
[9] = tested on: Salmonella typhimurium; assay: Antimutagenic activity against Salmonella typhimurium TA100 assessed as inhibition of NaN3-induced mutation at 100 ug/plate preincubated for 30 mins followed by top agar addition and measured after 48 hrs in presence of liver S9 fraction by Ames test relative to control; assay type: organism-based; conditions: salmonella enterica subsp. enterica serovar typhimurium, s9, 48 h
[10] = Neurotoxicity in CF-1 mouse at 30 mg/kg, ip measured after 0.5 hrs by rotarod test; assay type: toxicity, organism-based; conditions: in vivo; method in brief: as §2
[11] = tested on: Mus musculus; assay: Anticonvulsant activity in CF-1 mouse model of maximal electroshock-induced seizure assessed as suppression of tonic hind limb extension at 100 mg/kg, ip measured at 1 hr post dose; assay type: functional, organism-based
Method in brief: (§5)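 Mice dosed i.p. and given maximal electroshock at 50 mA. Read-out is protection, reported as number protected / number tested at 0.25, 0.5, 1 and 4 h after dosing.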

[12] = tested on: Mus musculus; assay: Anticonvulsant activity in CF-1 mouse model of maximal electroshock-induced seizure assessed as suppression of tonic hind limb extension at 300 mg/kg, ip measured at 0.5 hrs post dose; assay type: functional, organism-based; method in brief: as §5
[13] = tested on: Mus musculus; assay: Anticonvulsant activity in CF-1 mouse model of subcutaneous pentylenetetrazole-induced seizure assessed as reduction in convulsions at 100 mg/kg, ip measured at 4 hrs post dose; assay type: functional, organism-based; method in brief: as §4
[14] = Neurotoxicity in Sprague-Dawley rat at 30 mg/kg, po measured after 0.5 hrs by rotarod test; assay type: toxicity, organism-based; conditions: in vivo; method in brief: as §1
[15] = tested on: Rattus norvegicus; assay: Anticonvulsant activity in Sprague-Dawley rat model of maximal electroshock-induced seizure assessed as suppression of tonic hind limb extension at 30 mg/kg, po measured at 0.5 hrs post dose; assay type: functional, organism-based
Method in brief: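 Rats given 30 mg/kg p.o. and tested by maximal electroshock at 150 mA. Scored as number protected / number tested (4 per group) at 0.25, 0.5, 1, 2 and 4 h after dosing.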

[16] = tested on: Mus musculus; assay: Anticonvulsant activity in CF-1 mouse model of maximal electroshock-induced seizure assessed as suppression of tonic hind limb extension at 100 mg/kg, ip measured at 0.5 hrs post dose; assay type: functional, organism-based; method in brief: as §5
[17] = Neurotoxicity in CF-1 mouse at 300 mg/kg, ip measured after 4 hrs by rotarod test; assay type: toxicity, organism-based; conditions: in vivo; method in brief: as §2
[18] = tested on: Mus musculus; assay: Anticonvulsant activity in CF-1 mouse model of maximal electroshock-induced seizure assessed as suppression of tonic hind limb extension at 110 mg/kg, ip measured at 0.25 hrs post dose; assay type: functional, organism-based; method in brief: as §5
[19] = tested on: Rattus norvegicus; assay: Anticonvulsant activity in hippocampal kindling Sprague-Dawley rat model assessed as after discharge time at 100 mg/kg, ip administered as single dose measured immediately; assay type: functional
Method in brief: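 Rats implanted with a hippocampal electrode and kindled with suprathreshold trains (200 µA, 10 s, 50 Hz) every 30 min for 6 h on alternate days until fully kindled. One week later they received a single i.p. dose. Seizure score (Racine scale) and afterdischarge duration were recorded at 0–135 min and compared with the control stimulus given 15 min before dosing; each animal served as its own control. Values are mean ± SEM.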

[20] = Neurotoxicity in Sprague-Dawley rat at 30 mg/kg, ip measured after 2 hrs by rotarod test; assay type: toxicity, organism-based; conditions: in vivo; method in brief: as §1
[21] = tested on: Mus musculus; assay: Anticonvulsant activity in CF-1 mouse model of maximal electroshock-induced seizure assessed as suppression of tonic hind limb extension at 110 mg/kg, ip measured at 4 hrs post dose; assay type: functional, organism-based; method in brief: as §5
[22] = Neurotoxicity in CF-1 mouse at 220 mg/kg, ip measured after 0.25 hrs by rotarod test; assay type: toxicity, organism-based; conditions: in vivo; method in brief: as §2
[23] = Neurotoxicity in Sprague-Dawley rat assessed as abnormal behavior at 100 mg/kg, ip administered as single dose measured after 0.25 hrs by rotarod test; assay type: toxicity, organism-based; conditions: in vivo; method in brief: as §1
[24] = Neurotoxicity in Sprague-Dawley rat at 100 mg/kg, ip measured after 4 hrs by rotarod test; assay type: toxicity, organism-based; conditions: in vivo; method in brief: as §1
[25] = tested on: Astrocyte; assay: Cytotoxicity against mouse astrocytes assessed as effect on cell proliferation at 10 to 200 uM after 72 hrs by crystal violet staining based spectrophotometric method
Method in brief: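 Proliferation in mouse astrocyte line: 1×10^4 cells per well, exposed 24 h after seeding to 10–200 µM for 72 h. Fixed in 3.7% formaldehyde, stained 10 min with 0.01% crystal violet, dye eluted with methanolic citric acid/sodium citrate, OD at 540 nm.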

[26] = tested on: Mus musculus; assay: Anticonvulsant activity in ip dosed CF-1 mouse model of maximal electroshock-induced seizure assessed as time required for suppression of tonic hind limb extension; assay type: functional
[27] = Protection index, ratio of TD50 for neurotoxicity in po dosed Sprague-Dawley rat to ED50 for anticonvulsant activity in Sprague-Dawley rat model of maximal electroshock-induced seizure; assay type: toxicity, organism-based; conditions: in vivo, read-out: Ratio TD50/ED50
Method in brief: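 The rat p.o. protective index is TD50 (rotarod) / ED50 (MES, 150 mA). Both values were calculated by probit analysis.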

| SMILES | Activity [1] | Activity index [3] | inhibition (INH) [4] | Activity [5] | Activity index [6] | Activity [7] | Activity [8] | inhibition (INH) [9] | Activity [10] | Activity [11] | Activity [12] | Activity [13] | Activity [14] | Activity [15] | Activity [16] | Activity [17] | other results |
| --- | --- | --- | --- | --- | --- | --- | --- | --- | --- | --- | --- | --- | --- | --- | --- | --- | --- |
| CCC(O)CNC(=O)COc1c(C)cccc1C (stereo not drawn) | Non-Toxic | 0.7 to 1.7 | 11% | Non-Toxic | 0.7 to 1.7 | inactive | inactive | 26% | Non-Toxic | inactive | Active | inactive | Non-Toxic | Active | inactive | Non-Toxic | Activity [2]: Toxic |
| Cc1cccc(C)c1OCC(=O)N[C@H](C)CO | Non-Toxic | 0.7 to 1.7 | 38% | Non-Toxic | 0.7 to 1.7 | inactive | inactive | 43% | Non-Toxic | inactive | Active | inactive | Non-Toxic | Active | inactive | Non-Toxic | Activity [18]: Active; Time [19]: 68 s; Activity [20]: Non-Toxic; Activity [21]: inactive; Activity [22]: Toxic; Activity [23]: Toxic; Activity [24]: Non-Toxic; Activity [25]: Non-Toxic; Time [26]: 0.25 h; selectivity ratio [27]: > 41.6 |
